Assay outcomes: PubChem, several laboratories
Bcl-xL primary: blocks human Bcl-xL binding to Bim BH3 peptide. 320,000 tested, 0.7% active. GST-Bcl-xL / FITC-Bim BH3 peptide fluorescence polarization. inhibition, % at 10.9 µM. Q07817;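 active = inhibition above the mean of all tested compounds plus 3 SD, cutoff set per campaign, cut at about 30% in these data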;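 note: 0% = DMSO wells and 100% = unlabeled Bim-BH3 peptide competitor; inhibitors lower millipolarization by displacing the labeled peptide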
GLD-1 TGE inh: GLD-1-TGE RNA interaction inhibition (C. elegans); 320,000 tested, 0.44% active; inhibition, % at 5.96 µM; AID 2280; purified GLD-1 + fluorescein TGE RNA, fluorescence polarization;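 active = percent inhibition above a per-plate cutoff, the plate mean of test compounds plus 3 SD, cut at about 30% in these data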;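 note: 0% = DMSO wells with GLD-1 and probe and 100% = wells lacking GLD-1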
VIM-2 inhibitor: inhibitors of Pseudomonas aeruginosa VIM-2 metallo-beta-lactamase. purified VIM-2, nitrocefin hydrolysis, epi-absorbance fluorescence. inhibition, % at 5.6 µM. 290,000 tested, 0.89% active. AID 1527;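 active = inhibition above the mean of all tested compounds plus 3 SD, cutoff set per screening run, cut at about 7.5% in these data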;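 note: red hydrolysis product quenches plate fluorescence so inhibitors raise well fluorescence; 0% = enzyme with DMSO and 100% = DMSO without enzyme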
EBV gp42 block: inhibitors of Epstein-Barr virus glycoprotein 42; Q1HVG2; Fluorescence polarization binding assay, mP read-out; inhibition, % (tested at 21.74 µM); 220,000 tested, 0.42% active; in the data active = inhibition above about 50%
Target sequence (Q1HVG2 whole entry, looked up): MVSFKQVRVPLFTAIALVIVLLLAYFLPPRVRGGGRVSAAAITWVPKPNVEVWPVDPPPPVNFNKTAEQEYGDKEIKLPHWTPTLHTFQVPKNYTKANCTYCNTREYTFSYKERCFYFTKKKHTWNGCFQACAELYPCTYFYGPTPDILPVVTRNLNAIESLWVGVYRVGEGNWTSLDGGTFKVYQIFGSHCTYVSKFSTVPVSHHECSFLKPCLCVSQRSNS
MEX-5 binding: C. elegans MEX-5 TCR-2 RNA binding activity | Q9XUB2 | MEX-5/FITC-TCR2 RNA binding, fluorescence polarization; stronger effect = lower value | activity score (negative = inhibition of binding), % at 10 µM | 300,000 tested, 0.38% active | AID 1832;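 active = inhibition past about -25% in most replicates, and total fluorescence under double the plate's negative control median, limit read from the data; inconclusive = replicates evenly split on the limit, or fluorescence at least double controls; inactive = too little inhibition in most replicates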;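 note: 0% = DMSO and -100% = 5 µM competing unlabeled TCR2 RNA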
Target sequence (Q9XUB2 whole entry, looked up): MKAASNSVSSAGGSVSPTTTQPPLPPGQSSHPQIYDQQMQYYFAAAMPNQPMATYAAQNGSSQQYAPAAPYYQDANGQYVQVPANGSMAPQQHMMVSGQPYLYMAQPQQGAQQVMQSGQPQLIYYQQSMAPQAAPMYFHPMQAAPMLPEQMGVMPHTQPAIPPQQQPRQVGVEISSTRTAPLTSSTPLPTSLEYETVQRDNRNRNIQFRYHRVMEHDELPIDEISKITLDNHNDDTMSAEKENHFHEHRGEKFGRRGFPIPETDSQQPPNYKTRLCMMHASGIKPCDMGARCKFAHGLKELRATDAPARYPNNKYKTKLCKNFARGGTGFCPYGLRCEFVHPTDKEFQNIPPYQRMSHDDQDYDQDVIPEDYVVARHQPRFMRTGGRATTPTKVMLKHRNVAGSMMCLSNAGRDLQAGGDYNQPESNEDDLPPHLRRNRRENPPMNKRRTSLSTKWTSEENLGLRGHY
IMP-1 inh: inhibitors of Pseudomonas aeruginosa IMP-1 metallo-beta-lactamase. purified IMP-1, nitrocefin hydrolysis, epi-absorbance fluorescence. inhibition, % at 5.6 µM. 290,000 tested, 0.45% active. AID 1556;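 active = inhibition above the mean plus 3 SD of all compounds in the same screening run, cut at about 4.5% in these data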;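 note: 0% = IMP-1 with DMSO and 100% = DMSO wells lacking enzyme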
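System: purified IMP-1; amount: IMP-1 0.2 nM before substrate addition; compound: single dose, 5.6 µM; times: 25 °C, 15 min preincubation, 25 min reaction; signal: Epi-absorbance via hydrolysed-nitrocefin quenching of white-plate fluorescence, 480/530 nm, EDTA stop; benchmarks: DMSO with and without IMP-1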
An asterisk follows results filed as active; ? = inconclusive; . = no result shown. This is a sample that favours compounds with a hit; in the whole collection about 2.2% have one here.

SMILES | Bcl-xL primary | GLD-1 TGE inh | VIM-2 inhibitor | EBV gp42 block | MEX-5 binding | IMP-1 inh
C=C(C)COc1ccc2c(C)c(CCC(=O)N3C[C@H]4C[C@@H](C3)c3cccc(=O)n3C4)c(=O)oc2c1 | 1 | -7 | 1 | . | 2 | -2
Cc1c(Cl)cccc1NC(=S)NNS(=O)(=O)c1ccc([N+](=O)[O-])cc1 | 4 | 1 | -6 | . | -4 | -2
CCc1ccccc1NC(=O)CSc1ccsc1[N+](=O)[O-] | 7 | 4 | -3 | 43 | 0 | -3
CSc1ccccc1NC(=O)COC(=O)Cn1cc(C(F)(F)F)ccc1=O | 1 | 6 | . | . | . | .
O=C(Cn1cnc2c(cnn2-c2ccc(Cl)cc2)c1=O)NCCc1ccccc1 | 5 | 8 | -2 | -17 | -2 | -2
COc1cccc(N(CC(=O)NCCSCc2ccco2)S(=O)(=O)c2ccccc2)c1 | 3 | -2 | 1 | . | 4 | 5.0*
O=C(O)CCCCCn1c(SCC(=O)c2ccc(O)c(O)c2)nc2ccsc2c1=O | 12 | 4 | -1 | 5 | -27* | -3
O=C(NNC(=O)c1sccc1-n1cccc1)c1cccc(Cl)c1 | 0 | 0 | -4 | 67* | 1 | -3
O=C(O)c1ccccc1-c1ncc(-c2ccccc2)o1 | 8 | -2 | . | . | . | .
COCC(COS(N)(=O)=O)Cc1ccccc1 (stereo not drawn) | 5 | 6 | -3 | . | 3 | -1
O=C(/C=C/c1ccc(O)c(O)c1)O[C@H](Cc1ccc(O)c(O)c1)C(=O)O | . | . | . | -6 | -98* | .
CC1CCN(Cc2cc(=O)oc3cc4c(cc23)CCCC4)CC1 | 2 | 3 | -1 | -7 | 1 | 0
COc1ccc(C2C=C(c3ccc(Br)s3)Nc3ncnn32)cc1OC (stereo not drawn) | 189* | 146* | 0 | 91* | ? | -4
CCCCn1c(N)c(N(CC(C)C)C(=O)C2=COCCO2)c(=O)[nH]c1=O | -5 | 13 | . | . | . | .
CCCCCC(=O)NC(=S)Nc1ccccc1C(=O)OC | 2 | -3 | -2 | -6 | . | -1
Cc1ccc(C)c(NC(=S)N2CCC(NC(=O)c3cccc(F)c3)CC2)c1 | 1 | -9 | -4 | . | -4 | -4
CCSc1cc(N2CCCC2)nc(-c2ccccc2Cl)n1 | 1 | 1 | -5 | 60* | -1 | -3
COC(=O)c1cc(-c2ccc(Br)cc2)c2c(=O)n(C)c(=O)n(C)c2n1 | -2 | 2 | 1 | . | 1 | -2
Cc1cccc(/C=C(\C#N)C(=O)Nc2ccccn2)c1 | 37* | 25 | -3 | . | -19 | -4
Cc1cnnc2c1-c1nonc1CC2 | 5 | 12 | -2 | -5 | 0 | 4.5*
COc1cccc(NC(=O)COC(=O)c2ccccc2F)c1 | -3 | 0 | -3 | -9 | 1 | -2
CCN(CC)c1ccc(/C=C/C(=O)C2C(=O)C=C(C)OC2=O)cc1 (stereo not drawn) | 76* | -102 | 7 | -75 | 34 | 7.4*
Cc1cc(NC(=O)COC(=O)C2=COCCO2)c([N+](=O)[O-])cc1C | 42* | 2 | 2 | -7 | -1 | 0
CC(C)[C@H](NC(=O)N1c2ccccc2NC(=O)[C@@H]1C(C)C)C(=O)N[C@@H](Cc1c[nH]c2ccccc12)C(=O)O | -3 | 3 | -6 | . | 3 | -4
Cc1ccccc1NS(=O)(=O)c1ccc(-c2ccc(=O)[nH]n2)o1 | 5 | -3 | 0 | . | -1 | 0
SMILES | Bcl-xL primary | GLD-1 TGE inh | VIM-2 inhibitor | EBV gp42 block | MEX-5 binding | IMP-1 inh
Nc1sc2c(c1C(=O)NC1CCS(=O)(=O)C1)CCC2 (stereo not drawn) | 32* | -3 | -4 | -5 | -1 | -3
O=c1[nH]c(Nc2ccccc2)cc2ccccc12 | 54* | 55* | -3 | 72* | -19 | -3
COc1ccccc1Nc1cc2cc(Br)ccc2c(=O)[nH]1 | 7 | 2 | . | . | -1 | .
CC1CN(C/C(=N\O)C23CC4CC(CC(C4)C2)C3)CC(C)O1 (stereo not drawn) | . | . | -2 | . | -2 | -2
CCC(=O)OCC(=O)[C@@]1(OC(=O)CC)[C@@H](C)C[C@H]2[C@@H]3CCC4=CC(=O)C=C[C@]4(C)[C@@]3(Cl)[C@@H](O)C[C@@]21C | 1 | -2 | . | . | . | .
CCc1nnc(NC(=O)CSCc2cc(=O)n3ccsc3n2)s1 | -1 | 3 | -1 | . | 2 | 0
CCCCC1=CC2=CC(=O)C(C)(OC(=O)CC)C(=O)C2=CN1Cc1ccc(OC)cc1 (stereo not drawn) | 21 | 17 | . | 29 | -5 | .
Cc1cc(C)c(NC(=O)CSc2nnc(SCC(=O)Nc3c(C)cc(C)cc3C)n2N)c(C)c1 | -2 | -7 | -4 | -22 | 4 | 7.2*
COc1ccc(C(=O)N=c2c(C#N)cc3c(=O)n4cccc(C)c4nc3n2Cc2ccco2)cc1 | . | . | 2 | 22 | -41* | -4
CC(=O)N1c2ccccc2C(=O)C1N1CCCCC1 (stereo not drawn) | 65* | 58* | 0 | 6 | -4 | 1
CC(=O)c1ccc(S(=O)(=O)N2CCn3cccc3C2C)cc1 (stereo not drawn) | 43* | 20 | . | . | . | .
O=C(N=Nc1c(O)n(Cc2ccccc2)c2ccccc12)c1ccncc1 | 5 | 2 | 11* | -10 | -1 | 0
CCN1/C(=C/C(C)=O)Sc2ccc(OC)cc21 | -1 | 0 | -4 | -16 | 0 | -5
O=C(NN1C(=O)/C(=C/c2ccc(O)cc2)SC1=S)c1ccccc1O | -17 | -108 | 1 | . | ? | 4.8*
Cc1ccsc1C(=O)NCCc1c[nH]c2ccccc12 | -1 | 3 | 1 | . | -1 | -3
O=C(Nc1ccccc1)Nc1nnc(-c2ccccc2)o1 | -2 | 4 | -1 | -18 | -1 | -2
CC(=O)N1CCc2c(sc(NC(=O)CS(=O)(=O)c3ccc(F)cc3)c2C(N)=O)C1 | 13 | 7 | . | . | -2 | .
Cc1cc(C=C2C(=O)c3ccccc3C2=O)c(C)n1-c1ccc(Cl)cc1 | . | . | -2 | 61* | ? | -5
CCCCn1c(N)c(Br)c(=O)[nH]c1=O | 3 | -7 | -1 | -1 | -3 | -2
COc1ccc2c(COC(=O)CNS(=O)(=O)c3ccc(C)c(C)c3)cc(=O)oc2c1 | -1 | 4 | . | . | . | .
O=C(NCCN1CCN(C(=O)Nc2ccccc2)CC1)Nc1ccccc1 | 112* | 8 | -3 | -7 | 1 | 0
COc1ccc(C=NCCC2(O)CC(C)N(C)CC2C)cc1 (stereo not drawn) | 31* | 7 | -1 | -5 | -10 | -2
COC(=O)c1cccnc1NC(=S)NNC(=O)c1ccccc1 | 17 | 1 | -6 | -19 | 1 | 11*
Cc1cccn2c(=O)c3cc(C(=O)NCCc4ccccc4)c(=N)n(Cc4ccco4)c3nc12 | 9 | 4 | 9.1* | . | 1 | -4
CC1(c2ccccc2)NC(=O)N(CC(=O)N(c2ccccc2)C2CCS(=O)(=O)C2)C1=O (stereo not drawn) | . | 1 | . | . | . | .
OCCCc1nc2n(n1)C(c1cccs1)C=C(c1ccc(Br)cc1)N2 (stereo not drawn) | 189* | 163* | 0 | 141* | -68* | 3
